Experimental data: ChEMBL document CHEMBL3286328, “Characterization of proapoptotic compounds from the bark of Garcinia oblongifolia” (J Nat Prod, 2014)
Activity calls are given as the source filed them. The calls are words filed in the database; no cut-off is given here.

Key:
[1] = Cytotoxicity against human HeLaC3 sensor cells assessed as decrease in YFP/CFP emission ratio within 72 hrs by FRET assay; assay type: functional, HeLa C3
How it was run: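 HeLa-C3 cells stably express a CFP–DEVD linker–YFP FRET caspase-3 sensor. Cells were seeded at 7500 per well, and after 12−16 h a background-subtracted baseline was read (excitation 440 nm; emission 486 nm CFP, 535 nm YFP). Compound at 10 μM was added in fresh medium, with 0.1% DMSO vehicle and 500 nM paclitaxel as positive control. Plates were read repeatedly for up to 72 h. An active compound lowers the YFP/CFP ratio to 3 or below.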

[2] = system: HeLa; test: Cytotoxicity against human HeLa cells assessed as decrease in cell viability at 10 uM after 72 hrs by MTT assay; assay type: functional
How it was run: (§1)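 HeLa cells were exposed to compound at 10 μM for 72 h. Vehicle was medium with 0.1% DMSO; paclitaxel (500 nM) was the positive control. MTT (5 mg/mL stock in PBS) was added for 2 h at 37 °C. Crystals were dissolved in 10% SDS/0.01 M HCl for 24 h at 37 °C, and OD was read at 595 nm. Viability at 0 h was set to 100. Three independent experiments.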

[3] = system: HeLa; test: Induction of apoptosis in human HeLa cells assessed as morphological and condensed or fragmented DNA at 10 uM after 72 hrs by Hoechst 33342 staining in presence of z-VAD-fmk; assay type: functional, cell-based
How it was run: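 HeLa cells were treated with compound (10 μM) alone or with zVAD-fmk (50 μM) for 72 h. Controls were medium with 0.1% DMSO, with or without zVAD-fmk. Cells were stained with Hoechst 33342, washed three times with PBS, and imaged by phase contrast and fluorescence microscopy for cell and nuclear morphology.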

[4] = system: HeLa; test: Cytotoxicity against human HeLa cells assessed as decrease in cell viability after 72 hrs by MTT assay; assay type: functional, cell-based
How it was run: (§2)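 For each cell line, 3000 cells per well were cultured overnight, then given fresh medium with compound. Each compound was tested at ≥7 concentrations in a 3-fold dilution series, with a final DMSO-stock dilution of at least 1000-fold. After 72 h, viability was read by MTT (OD 595 nm). Inhibition was calculated as 1 − [(T72 − C0)/(C72 − C0)] against the 0.1% DMSO control and fitted sigmoidally versus log concentration. Values are mean ± SD, n = 3.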

[5] = system: MDA-MB-435; test: Cytotoxicity against human MDA-MB-435 cells assessed as decrease in cell viability after 72 hrs by MTT assay; assay type: functional, cell-based; conditions: MDA-MB-435, 72 h; how it was run: as §2
[6] = system: HepG2; test: Cytotoxicity against human HepG2 cells assessed as decrease in cell viability after 72 hrs by MTT assay; assay type: functional, cell-based; conditions: HepG2, 72 h; how it was run: as §2
[7] = system: MCF7; test: Cytotoxicity against human MCF7 cells assessed as decrease in cell viability after 72 hrs by MTT assay; assay type: functional, cell-based; conditions: MCF7, 72 h; how it was run: as §2
[8] = system: MCF7; test: Cytotoxicity against human MCF7 cells overexpressing HER2 assessed as decrease in cell viability after 72 hrs by MTT assay; assay type: functional, cell-based; conditions: MCF7, 72 h; how it was run: as §2
[9] = system: HCT-116; test: Cytotoxicity against human HCT116 cells assessed as decrease in cell viability after 72 hrs by MTT assay; assay type: functional, cell-based; conditions: HCT-116, 72 h; how it was run: as §2
[10] = Cytotoxicity against human HCT15 cells assessed as decrease in cell viability after 72 hrs by MTT assay; assay type: functional, cell-based; conditions: HCT-15, 72 h; how it was run: as §2
[11] = system: HeLa; test: Cytotoxicity against human HeLa cells assessed as decrease in cell viability at 10 uM after 72 hrs by MTT assay relative to control; assay type: functional; how it was run: as §1
[12] = system: HeLa; test: Induction of apoptosis in human HeLa cells assessed as caspase-3 activation at 10 uM after 24 hrs; assay type: functional, cell-based
How it was run: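 HeLa cells were treated for 24 h with compound (10 μM), against 0.1% DMSO vehicle; the positive control was UV for 3 min, harvested after 6 h. Lysates were made in Tris pH 7.5/Triton buffer with protease inhibitors. A sample of 50 μg protein was incubated with Ac-DEVD-AMC in HEPES pH 7.5 buffer for 1 h at 37 °C in the dark. Fluorescence was read at 355/460 nm and expressed as net reading per μg protein.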

## CC(C)=CCC/C(C)=C/C[C@@H]1C[C@]2(CC=C(C)C)C(=O)[C@@](CC=C(C)C)(C(=O)C(C(=O)c3cccc(O)c3)=C2O)[C@@]1(C)CCC=C(C)C [GARCICOWIN B]
[1]
  Ratio: 3
[2]
  viability at 10 µM: 50%
[3]
  Activity: inactive
[4]
  IC50: 10.8 µM
[5]
  IC50: 12.6 µM
[6]
  IC50: 6.2 µM
[7]
  IC50: 10.8 µM
[8]
  IC50: 19.1 µM
[9]
  IC50: 6 µM
[10]
  IC50: 9.6 µM

## COc1cc(O)c2c(=O)c3ccc(O)c(O)c3oc2c1CCC(C)(C)O [NIGROLINEAXANTHONE T]
[1]
  Ratio: 3
[2]
  viability at 10 µM: 50%
[3]
  Activity: inactive
[4]
  IC50: 4.7 µM
[5]
  IC50: 9 µM
[6]
  IC50: 4.8 µM
[7]
  IC50: 3 µM
[8]
  IC50: 3.8 µM
[9]
  IC50: 3.7 µM
[10]
  IC50: 2.4 µM

## CC(C)=CCC/C(C)=C/C[C@H]1C(C)(C)[C@@]2(CC=C(C)C)C(=O)c3c(oc4cc(O)c(O)cc4c3=O)[C@](CC=C(C)C)(C2=O)C1(C)C [OBLONGIFOLIN F]
[1]
  Ratio: 3
[2]
  viability at 10 µM: 50%
[11]
  fold change (FC): >30
[12]
  Activity: Active
[3]
  Activity: inactive
[4]
  IC50: 4.2 µM
[5]
  IC50: 16.5 µM
[6]
  IC50: 7.7 µM
[7]
  IC50: 3 µM
[8]
  IC50: 5.1 µM
[9]
  IC50: 2.9 µM
[10]
  IC50: 4.9 µM

## CC(C)=CCC/C(C)=C/C[C@@H]1C(C)(C)[C@@]2(CC=C(C)C)C(=O)c3c(oc4cc(O)c(O)cc4c3=O)[C@](CC=C(C)C)(C2=O)C1(C)C [OBLONGIFOLIN G]
[1]
  Ratio: 3
[2]
  viability at 10 µM: 50%
[11]
  fold change (FC): >30
[12]
  Activity: Active
[3]
  Activity: inactive
[4]
  IC50: 3.9 µM
[5]
  IC50: 16.5 µM
[6]
  IC50: 7.7 µM
[7]
  IC50: 2.6 µM
[8]
  IC50: 2.9 µM
[9]
  IC50: 2.9 µM
[10]
  IC50: 4 µM

## CC1(C)C=Cc2cc3c(=O)c4c(O)cc(O)cc4oc3c(O)c2O1
[1]
  Ratio: 3
[2]
  viability at 10 µM: 50%
[3]
  Activity: inactive
[4]
  IC50: 4.9 µM
[5]
  IC50: 3.9 µM
[6]
  IC50: 10.1 µM
[7]
  IC50: 11.7 µM
[8]
  IC50: 34.4 µM
[9]
  IC50: 4.7 µM
[10]
  IC50: 5.1 µM
